Reference: ChEMBL document CHEMBL1687761

Key:
[1] = molecular target: Metallo-beta-lactamase (Escherichia coli) (UniProt Q5U7L7); assay: Activity of beta-lactamase VIM-2 in Escherichia coli XL1-Blue isolated from 5 hrs grown culture
Summary of the method: (§1)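 E. coli XL-1 carrying pLBII-VIM-2 (wild-type or W87F) was grown and sampled at the stated times, with cell density read as A600. Imipenem hydrolysis in crude cell extracts was read spectrophotometrically in 10 mM HEPES pH 7.5 with 50 μM ZnSO4 and 150 μM imipenem. Activity was normalized to cell density. Values are means of three independent measurements.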

Escherichia coli [2] = assay: Ratio of Kcat to Km for Escherichia coli XL1-Blue wild-type IMP-1 beta-lactamase by spectrophotometer
[3] = molecular target: Metallo-beta-lactamase (Escherichia coli) (UniProt Q5U7L7); assay: Activity of beta-lactamase VIM-2 in Escherichia coli XL1-Blue isolated from 1.2 hrs grown culture
Summary of the method: (§2)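 Imipenem-hydrolyzing activity in crude cell extracts of E. coli XL-1 carrying pLBII-VIM-2 or pLBII-VIM-2-W87F. Read spectrophotometrically with 150 μM imipenem in 10 mM HEPES (pH 7.5) plus 50 μM ZnSO4. Activity normalized to culture density (A600). Means of three independent measurements.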

[4] = tested on: Metallo-beta-lactamase (Escherichia coli), Q5U7L7 [W87F]; assay: (§3) Activity of beta-lactamase VIM-2 W87F mutant expressed in Escherichia coli XL1-Blue isolated from […] grown culture
Escherichia coli [5] = assay: Activity of Escherichia coli XL1-Blue IMP-1 W64A mutant beta-lactamase by spectrophotometer
Escherichia coli [6] = assay: Activity of Escherichia coli XL1-Blue wild-type IMP-1 beta-lactamase by spectrophotometer
[7] = molecular target: Metallo-beta-lactamase (Escherichia coli) (UniProt Q5U7L7); assay: Activity of beta-lactamase VIM-2 in Escherichia coli XL1-Blue isolated from 4.3 hrs grown culture; summary of the method: as §2
[8] = tested on: Metallo-beta-lactamase (Escherichia coli), Q5U7L7 [W87F]; assay: as §3; remark: listed apart in the source
Escherichia coli [9] = assay: Activity of Escherichia coli XL1-Blue VIM-2 A64W mutant beta-lactamase by spectrophotometer
Summary of the method: (§4)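 Mutant enzyme expressed in E. coli BL21(DE3) in autoinducing ZYP-5052 medium. Purified by anion exchange at pH 7.2, then high-resolution anion exchange at pH 9.2, plus gel filtration in 50 mM HEPES-50 μM ZnSO4 pH 7.5 where needed. Identity confirmed by tryptic peptide mass fingerprint. Steady-state kinetics on β-lactam substrates were run under the conditions used for wild-type VIM-2.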

Escherichia coli [10] = assay: Ratio of Kcat to Km for Escherichia coli XL1-Blue IMP-1 W64A mutant beta-lactamase by spectrophotometer
[11] = molecular target: Metallo-beta-lactamase (Escherichia coli) (UniProt Q5U7L7); assay: (§5) Activity of beta-lactamase VIM-2 in Escherichia coli XL1-Blue isolated from […] grown culture
[12] = tested on: Metallo-beta-lactamase (Escherichia coli), Q5U7L7 [W87F]; assay: Activity of beta-lactamase VIM-2 W87F mutant expressed in Escherichia coli XL1-Blue isolated from 3.3 hrs grown culture; summary of the method: as §1
[13] = tested on: Metallo-beta-lactamase (Escherichia coli), Q5U7L7 [W87F]; assay: Activity of beta-lactamase VIM-2 W87F mutant expressed in Escherichia coli XL1-Blue isolated from 5.0 hrs grown culture; summary of the method: as §1
[14] = tested on: Metallo-beta-lactamase (Escherichia coli), Q5U7L7 [W87F]; assay: Activity of beta-lactamase VIM-2 W87F mutant expressed in Escherichia coli XL1-Blue isolated from 4.3 hrs grown culture; summary of the method: as §2
[15] = tested on: Metallo-beta-lactamase (Escherichia coli), Q5U7L7 [W87F]; assay: Activity of beta-lactamase VIM-2 W87F mutant expressed in Escherichia coli XL1-Blue isolated from 0.5 hrs grown culture; summary of the method: as §1
[16] = molecular target: Metallo-beta-lactamase (Escherichia coli) (UniProt Q5U7L7); assay: as §5; remark: listed apart in the source
[17] = molecular target: Metallo-beta-lactamase (Escherichia coli) (UniProt Q5U7L7); assay: Activity of beta-lactamase VIM-2 in Escherichia coli XL1-Blue isolated from 3.8 hrs grown culture; summary of the method: as §1
[18] = molecular target: Metallo-beta-lactamase (Escherichia coli) (UniProt Q5U7L7); assay: Activity of beta-lactamase VIM-2 in Escherichia coli XL1-Blue isolated from 0.5 hrs grown culture; summary of the method: as §1
Escherichia coli [19] = assay: Ratio of Kcat to Km for Escherichia coli XL1-Blue VIM-2 A64W mutant beta-lactamase by spectrophotometer; summary of the method: as §4
[20] = molecular target: Metallo-beta-lactamase (Escherichia coli) (UniProt Q5U7L7); assay: Activity of beta-lactamase VIM-2 in Escherichia coli XL1-Blue isolated from 3.3 hrs grown culture; summary of the method: as §1
[21] = tested on: Metallo-beta-lactamase (Escherichia coli), Q5U7L7 [W87F]; assay: Activity of beta-lactamase VIM-2 W87F mutant expressed in Escherichia coli XL1-Blue isolated from 6.0 hrs grown culture; summary of the method: as §1
[22] = tested on: Metallo-beta-lactamase (Escherichia coli), Q5U7L7 [W87F]; assay: as §3; remark: listed apart in the source
[23] = molecular target: Metallo-beta-lactamase (Escherichia coli) (UniProt Q5U7L7); assay: Activity of beta-lactamase VIM-2 in Escherichia coli XL1-Blue isolated from 6 hrs grown culture; summary of the method: as §1
[24] = tested on: Metallo-beta-lactamase (Escherichia coli), Q5U7L7 [W87F]; assay: Activity of beta-lactamase VIM-2 W87F mutant expressed in Escherichia coli XL1-Blue isolated from 1.2 hrs grown culture; summary of the method: as §2
[25] = molecular target: Metallo-beta-lactamase (Escherichia coli) (UniProt Q5U7L7); assay: as §5; remark: listed apart in the source
[26] = tested on: Metallo-beta-lactamase (Escherichia coli), Q5U7L7 [W87F]; assay: Activity of beta-lactamase VIM-2 W87F mutant expressed in Escherichia coli XL1-Blue isolated from 3.8 hrs grown culture; summary of the method: as §1
[27] = tested on: C[C@@H](O)[C@H]1C(=O)N2C(C(=O)O)=C(SCCNC=N)C[C@H]12; assay: (§6) Activity of Escherichia coli BL21(DE3) VIM-2 W87A mutant beta-lactamase by spectrophotometer
[28] = tested on: CO/N=C(\C(=O)N[C@@H]1C(=O)N2C(C(=O)[O-])=C(C[N+]3(C)CCCC3)CS[C@H]12)c1csc(N)n1; assay: as §6
[29] = tested on: C[C@@H](O)[C@H]1C(=O)N2C(C(=O)O)=C(SCCNC=N)C[C@H]12; assay: (§7) Ratio of Kcat to Km for Escherichia coli BL21(DE3) VIM-2 W87A mutant beta-lactamase by spectrophotometer
[30] = tested on: CO/N=C(\C(=O)N[C@@H]1C(=O)N2C(C(=O)[O-])=C(C[N+]3(C)CCCC3)CS[C@H]12)c1csc(N)n1; assay: as §7
[31] = tested on: C[C@@H](O)[C@H]1C(=O)N2C(C(=O)O)=C(SCCNC=N)C[C@H]12; assay: (§8) Activity of Escherichia coli BL21(DE3) VIM-2 W87F mutant beta-lactamase by spectrophotometer
[32] = tested on: CO/N=C(\C(=O)N[C@@H]1C(=O)N2C(C(=O)[O-])=C(C[N+]3(C)CCCC3)CS[C@H]12)c1csc(N)n1; assay: as §8
[33] = tested on: C[C@@H](O)[C@H]1C(=O)N2C(C(=O)O)=C(SCCNC=N)C[C@H]12; assay: (§9) Ratio of Kcat to Km for Escherichia coli BL21(DE3) VIM-2 W87F mutant beta-lactamase by spectrophotometer
[34] = tested on: CO/N=C(\C(=O)N[C@@H]1C(=O)N2C(C(=O)[O-])=C(C[N+]3(C)CCCC3)CS[C@H]12)c1csc(N)n1; assay: as §9

C[C@@H](O)[C@H]1C(=O)N2C(C(=O)O)=C(SCCNC=N)C[C@H]12
Activity [1]: 330 nmol/mL/min
kcat/Km (Escherichia coli [2]): 2.7 µM⁻¹ s⁻¹
Activity [3]: < 2.7 nmol/mL/min
Activity [4]: < 2.7 nmol/mL/min
Km (Escherichia coli [5]): 120 µM
kcat (Escherichia coli [5]): 67 s⁻¹
Km (Escherichia coli [6]): 25 µM
kcat (Escherichia coli [6]): 68 s⁻¹
Activity [7]: 270 nmol/mL/min
Activity [8]: < 2.7 nmol/mL/min
Km (Escherichia coli [9]): 21 µM
kcat (Escherichia coli [9]): 60 s⁻¹
kcat/Km (Escherichia coli [10]): 0.55 µM⁻¹ s⁻¹
Activity [11]: 39 nmol/mL/min
Activity [12]: < 2.7 nmol/mL/min
Activity [13]: 7.9 nmol/mL/min
Activity [14]: 4.7 nmol/mL/min
Activity [15]: < 2.7 nmol/mL/min
Activity [16]: 30 nmol/mL/min
Activity [17]: 240 nmol/mL/min
Activity [18]: < 2.7 nmol/mL/min
kcat/Km (Escherichia coli [19]): 2.9 µM⁻¹ s⁻¹
Activity [20]: 170 nmol/mL/min
Activity [21]: 9.5 nmol/mL/min
Activity [22]: < 2.7 nmol/mL/min
Activity [23]: 380 nmol/mL/min
Activity [24]: < 2.7 nmol/mL/min
Activity [25]: 110 nmol/mL/min
Activity [26]: 4.7 nmol/mL/min

O=C(Cc1cccs1)N[C@@H]1C(=O)N2C(C(=O)O)=C(/C=C/c3ccc([N+](=O)[O-])cc3[N+](=O)[O-])CS[C@H]12
kcat/Km (Escherichia coli [2]): 14 µM⁻¹ s⁻¹
Km (Escherichia coli [5]): 160 µM
kcat (Escherichia coli [5]): 700 s⁻¹
Km (Escherichia coli [6]): 8.2 µM
kcat (Escherichia coli [6]): 130 s⁻¹
Km (Escherichia coli [9]): 10 µM
kcat (Escherichia coli [9]): 270 s⁻¹
kcat/Km (Escherichia coli [10]): 4.3 µM⁻¹ s⁻¹
kcat/Km (Escherichia coli [19]): 27 µM⁻¹ s⁻¹

Metallo-beta-lactamase (Escherichia coli) (from UniProt Q5U7L7) W87A
Km [27]: 22 µM
kcat [27]: 119 s⁻¹
Km [28]: > 350 µM
kcat [28]: > 4.5 s⁻¹
kcat/Km [29]: 5.4 µM⁻¹ s⁻¹
kcat/Km [30]: 0.012 µM⁻¹ s⁻¹

CC(C)(O/N=C(\C(=O)N[C@@H]1C(=O)N2C(C(=O)[O-])=C(C[n+]3ccccc3)CS[C@H]12)c1csc(N)n1)C(=O)O
kcat/Km (Escherichia coli [2]): 0.18 µM⁻¹ s⁻¹
Km (Escherichia coli [6]): 44 µM
kcat (Escherichia coli [6]): 8 s⁻¹
Km (Escherichia coli [9]): 40 µM
kcat (Escherichia coli [9]): 0.7 s⁻¹
kcat/Km (Escherichia coli [19]): 0.018 µM⁻¹ s⁻¹

Metallo-beta-lactamase (Escherichia coli) (from UniProt Q5U7L7) W87F
Km [31]: 6 µM
kcat [31]: 22 s⁻¹
Km [32]: > 450 µM
kcat [32]: > 20 s⁻¹
kcat/Km [33]: 3.7 µM⁻¹ s⁻¹
kcat/Km [34]: 0.048 µM⁻¹ s⁻¹
